Laboratory results: ChEMBL document CHEMBL4513216, “Probing the Open Global Health Chemical Diversity Library for Multistage-Active Starting Points for Next-Generation Antimalarials” (ACS Infect Dis, 2020)

Test: Toxicity liver stage against HepG2, at 10uM
Format: cell-based
Parameters: test concentration 10 uM, cell line HepG2-A16-CD81EGFP
Details: human, HepG2-A16-CD81EGFP cells; read-out: INHIBITION
Outline: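 Uninfected HepG2-A16-CD81EGFP cells, 3 × 10^3 per well, 1536-well, plated on prespotted compound at 10 μM final, parasite-free screening media added to match infected plates; puromycin 10 μM positive, DMSO 0.5% negative; run in parallel with 48 h PbLuc assay at 37 °C, 5% CO2; viability by CellTiter-Glo luminescence, normalized to controls.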

**Q.** With c1ccc2c(Cc3nnc([C@H]4CCN(C5CCCCC5)C4)o3)c[nH]c2c1 as the compound, how does the cytotoxicity at 10 µM read?
**A.** The cytotoxicity at 10 µM was -0.00726%.

**Q.** For CCOC(=O)CNC(=O)Cn1c(-c2ccoc2)nc(C)c1C, which cytotoxicity at 10 µM is on record?
**A.** The cytotoxicity at 10 µM was -2.8%.

**Q.** Which cytotoxicity at 10 µM does the source give for CNC(=O)CN(C(=O)c1ccccc1)[C@H]1C[C@H]2CCOC[C@H]2C1 here?
**A.** The cytotoxicity at 10 µM was -4.36%.

**Q.** With O=C(c1cnc(-c2noc3cc(N4CCCC4)ccc23)s1)N1CCCC1 as the compound, how does the cytotoxicity at 10 µM read?
**A.** Its cytotoxicity at 10 µM is -3.83%.

**Q.** With CNC(=O)N1CC[C@@H]2CN(CCc3cccc(OC)c3)S(=O)(=O)[C@@H]2CC1 as the compound, how does the cytotoxicity at 10 µM read?
**A.** The cytotoxicity at 10 µM was -1.46%.

**Q.** For COC[C@H]1CC[C@H]2[C@H](CCN2C(=O)c2ccncc2F)O1, which cytotoxicity at 10 µM is on record?
**A.** The cytotoxicity at 10 µM was -4.61%.

**Q.** Which cytotoxicity at 10 µM does the source give for COc1nn(C)c2c1CCCN(C(=O)c1cccn1C)C2 here?
**A.** The cytotoxicity at 10 µM was 1.53%.

**Q.** With Cc1cc(=O)[nH]c(=O)n1COCCOCc1ccccc1 as the compound, how does the cytotoxicity at 10 µM read?
**A.** Its cytotoxicity at 10 µM is 3.36%.

**Q.** With O=C1CC[C@H]2[C@H](CCN2C(=O)C2CCCO2)N1Cc1ccncc1 (stereo not given in full) as the compound, how does the cytotoxicity at 10 µM read?
**A.** Its cytotoxicity at 10 µM is 0.898%.

**Q.** With Cc1nn(C)cc1CN(C)C(=O)c1ccccn1 as the compound, how does the cytotoxicity at 10 µM read?
**A.** Its cytotoxicity at 10 µM is 4.12%.

**Q.** With O=C(O)CSc1nccc(-c2ccc3c(c2)OCO3)n1 as the compound, how does the cytotoxicity at 10 µM read?
**A.** The cytotoxicity at 10 µM was -3.61%.

**Q.** Which cytotoxicity at 10 µM does the source give for Cc1cc(C(F)F)nn1CC(=O)NCc1nccn1C here?
**A.** Its cytotoxicity at 10 µM is -2.17%.

**Q.** For Nc1nc(N)c2c(n1)OC1(COCCN(Cc3nccs3)C1)C2 (stereo not given), which cytotoxicity at 10 µM is on record?
**A.** The cytotoxicity at 10 µM was -0.56%.

**Q.** Which cytotoxicity at 10 µM does the source give for O=C(O)C1CN(c2cncc(Cc3ccccc3)n2)C1 here?
**A.** Its cytotoxicity at 10 µM is 0.885%.

**Q.** With CC(=O)Nc1nc(C2CCCN(C(=O)CN(C)C)C2)cs1 (stereo not given) as the compound, how does the cytotoxicity at 10 µM read?
**A.** Its cytotoxicity at 10 µM is -43.4%.

**Q.** With Cc1cnc(-c2nc(NC3CC3)ncc2-c2cc(C)no2)cn1 as the compound, how does the cytotoxicity at 10 µM read?
**A.** The cytotoxicity at 10 µM was -21.3%.

**Q.** With NC(=O)CN1CCCC(Cc2ccc(N)nn2)C1 (stereo not given) as the compound, how does the cytotoxicity at 10 µM read?
**A.** Its cytotoxicity at 10 µM is -31.1%.

**Q.** For C[C@@H]1C[C@H](C(F)(F)F)n2nc(C3CCN(C(=O)C(C)(C)C)CC3)cc2N1, which cytotoxicity at 10 µM is on record?
**A.** The cytotoxicity at 10 µM was -32.8%.

**Q.** Which cytotoxicity at 10 µM does the source give for CN1CCCC(Cc2cncc(C(=O)NC3CC3)c2)C1 (stereo not given) here?
**A.** The cytotoxicity at 10 µM was -25.6%.

**Q.** With COCCN1CCCC1c1nccnc1Nc1ncc(C)s1 (stereo not given) as the compound, how does the cytotoxicity at 10 µM read?
**A.** The cytotoxicity at 10 µM was -7.99%.

**Q.** For CC(C)(C)SCC(=O)Nc1cc(-n2nnnc2C2CC2)ccc1F, which cytotoxicity at 10 µM is on record?
**A.** The cytotoxicity at 10 µM was -12%.

**Q.** With CSc1cc2c(cc1NC(=O)NCc1ccncc1)OCCO2 as the compound, how does the cytotoxicity at 10 µM read?
**A.** The cytotoxicity at 10 µM was 7.55%.

**Q.** For CCC(CO)Nc1nc(C(F)F)nc2ccccc12 (stereo not given), which cytotoxicity at 10 µM is on record?
**A.** Its cytotoxicity at 10 µM is 1.26%.

**Q.** Which cytotoxicity at 10 µM does the source give for CCOC(C)c1nccn1Cc1noc(CC)n1 (stereo not given) here?
**A.** Its cytotoxicity at 10 µM is -9.06%.

**Q.** For O=C1CC(C(=O)NCc2ccccc2Oc2ccccc2F)CCN1 (stereo not given), which cytotoxicity at 10 µM is on record?
**A.** The cytotoxicity at 10 µM was -2.81%.

**Q.** With Cc1csc(N(C)C(=O)C2CC(=O)N(CCc3ccccc3)C2)n1 (stereo not given) as the compound, how does the cytotoxicity at 10 µM read?
**A.** The cytotoxicity at 10 µM was -99.4%.

**Q.** With CCOC(=O)C(C)NC(=O)CCc1ccc(F)cc1 (stereo not given) as the compound, how does the cytotoxicity at 10 µM read?
**A.** Its cytotoxicity at 10 µM is -9.92%.

**Q.** Which cytotoxicity at 10 µM does the source give for COCCN(C)CC1CCCN1S(=O)(=O)c1cc(C)oc1C (stereo not given) here?
**A.** Its cytotoxicity at 10 µM is 0.729%.

**Q.** With Cc1ccc(CCC(=O)N2CCn3c(nnc3C(C)C)C2)cc1Cl as the compound, how does the cytotoxicity at 10 µM read?
**A.** Its cytotoxicity at 10 µM is -5.45%.

**Q.** For CC(C)c1n[nH]c(C2CN(C(=O)COc3ccc(F)cc3)CCO2)n1 (stereo not given), which cytotoxicity at 10 µM is on record?
**A.** Its cytotoxicity at 10 µM is -5.7%.

**Q.** Which cytotoxicity at 10 µM does the source give for CCOC(=O)COc1cccc(NC(=O)C2COCCO2)c1 (stereo not given) here?
**A.** Its cytotoxicity at 10 µM is 7.01%.

**Q.** For CCc1nnc2n1CCN(C(=O)c1ccc3c(c1)[nH]c(=O)n3C)C2, which cytotoxicity at 10 µM is on record?
**A.** The cytotoxicity at 10 µM was -3.22%.

**Q.** With Cc1cn(-c2ccccc2)nc1NS(=O)(=O)c1cc(C(=O)O)sc1C as the compound, how does the cytotoxicity at 10 µM read?
**A.** Its cytotoxicity at 10 µM is -4.87%.

**Q.** Which cytotoxicity at 10 µM does the source give for Cc1nc(C)n(CC2CCCN2CC(=O)NCCC#N)n1 (stereo not given) here?
**A.** Its cytotoxicity at 10 µM is -2.78%.

**Q.** With Cc1nn(-c2ccccc2)nc1C(=O)NCC(c1ccco1)N(C)C (stereo not given) as the compound, how does the cytotoxicity at 10 µM read?
**A.** The cytotoxicity at 10 µM was 6.51%.

**Q.** Which cytotoxicity at 10 µM does the source give for Cc1nc(C(=O)N(C)C2CC(=O)N(Cc3ccccc3)C2=O)cs1 (stereo not given) here?
**A.** The cytotoxicity at 10 µM was 0.423%.

**Q.** With CN1CC(C(=O)NC2(c3ccc(Cl)cc3)CCOCC2)CC1=O (stereo not given) as the compound, how does the cytotoxicity at 10 µM read?
**A.** Its cytotoxicity at 10 µM is 13.8%.

**Q.** With Cc1nc(C2CCCN2C(=O)c2ccc(=O)n(C)n2)no1 (stereo not given) as the compound, how does the cytotoxicity at 10 µM read?
**A.** The cytotoxicity at 10 µM was -2.64%.

**Q.** Which cytotoxicity at 10 µM does the source give for Cc1cc(C(=O)O)c2c(Br)cccc2n1 here?
**A.** The cytotoxicity at 10 µM was -0.575%.

**Q.** With Cc1ccc(C)c(CS(=O)(=O)CC(=O)NC(C)c2ccc(F)cc2F)c1 (stereo not given) as the compound, how does the cytotoxicity at 10 µM read?
**A.** Its cytotoxicity at 10 µM is 9.71%.

**Q.** Which cytotoxicity at 10 µM does the source give for CC(C)c1nncn1CCNC(=O)c1ccc(Cl)cc1O here?
**A.** The cytotoxicity at 10 µM was -5.01%.

**Q.** Which cytotoxicity at 10 µM does the source give for O=C(NCC[S+]([O-])c1ccccc1)NCC(F)(F)F (stereo not given) here?
**A.** Its cytotoxicity at 10 µM is -1.09%.

**Q.** With CCCNC(=O)Nc1cc2c(cc1SC)OCCO2 as the compound, how does the cytotoxicity at 10 µM read?
**A.** Its cytotoxicity at 10 µM is -19%.

**Q.** For Nc1cc(CCCNC(=O)NC2CC2)nn1-c1ccccc1, which cytotoxicity at 10 µM is on record?
**A.** The cytotoxicity at 10 µM was 1.54%.

**Q.** With Cc1cnn(CC2CCCN2Cc2coc(-c3cccs3)n2)c1 (stereo not given) as the compound, how does the cytotoxicity at 10 µM read?
**A.** Its cytotoxicity at 10 µM is -3.01%.

**Q.** With COc1ccc(OC)c(CNCCc2cc(F)cc3c2OCOC3)c1 as the compound, how does the cytotoxicity at 10 µM read?
**A.** The cytotoxicity at 10 µM was -8.08%.

**Q.** Which cytotoxicity at 10 µM does the source give for Cc1nc(C)n(CC2CN(Cc3cccc(C(N)=O)c3)CCO2)n1 (stereo not given) here?
**A.** Its cytotoxicity at 10 µM is 6.2%.

**Q.** With Cc1ccc(N2CCc3ncnc(N(C)C)c3CC2)nn1 as the compound, how does the cytotoxicity at 10 µM read?
**A.** Its cytotoxicity at 10 µM is -102%.

**Q.** For CC1c2ncc(COCC3CC3)n2CCN1C(=O)c1ccn(C)n1 (stereo not given), which cytotoxicity at 10 µM is on record?
**A.** Its cytotoxicity at 10 µM is 0.993%.

**Q.** With Cn1cc(-c2nnn3c2COC(CNC(=O)c2cccs2)C3)cn1 (stereo not given) as the compound, how does the cytotoxicity at 10 µM read?
**A.** Its cytotoxicity at 10 µM is 3.31%.

**Q.** With Fc1cccc(C2(CNC3CCOC4(CCOCC4)C3)CCOCC2)c1 (stereo not given) as the compound, how does the cytotoxicity at 10 µM read?
**A.** Its cytotoxicity at 10 µM is 0.616%.

**Q.** Which cytotoxicity at 10 µM does the source give for Cc1cc(C)c2c(NCCC34CCCN3CCC4)ncnc2n1 here?
**A.** The cytotoxicity at 10 µM was -2.43%.

**Q.** For CCn1c(C)nnc1SCCNc1cc(COC)ncn1, which cytotoxicity at 10 µM is on record?
**A.** Its cytotoxicity at 10 µM is 6.35%.

**Q.** With CCS(=O)(=O)N1CCOC(CCCc2ccccc2)C1 (stereo not given) as the compound, how does the cytotoxicity at 10 µM read?
**A.** Its cytotoxicity at 10 µM is -9.31%.

**Q.** Which cytotoxicity at 10 µM does the source give for Cc1ccc(C)c2c(O)cc(CN[C@H]3CCCCNC3=O)nc12 here?
**A.** The cytotoxicity at 10 µM was 5.63%.
